Measurements reported in ChEMBL document CHEMBL2169846, “Design and synthesis of Pictet-Spengler condensation products that exhibit oncogenic-RAS synthetic lethality and induce non-apoptotic cell death” (Bioorg Med Chem Lett, 2012).
Activity calls are given as the source filed them. No cut-off for these calls is given here.

Assays:
[1] = target: E3 ubiquitin-protein ligase Mdm2 (Homo sapiens) (UniProt Q00987); test: Inhibition of wild type Mdm2 at 20 ug/mL after 2 hrs by cell-based luciferase assay
Sequence of E3 ubiquitin-protein ligase Mdm2 (Homo sapiens) (Q00987 whole entry, looked up): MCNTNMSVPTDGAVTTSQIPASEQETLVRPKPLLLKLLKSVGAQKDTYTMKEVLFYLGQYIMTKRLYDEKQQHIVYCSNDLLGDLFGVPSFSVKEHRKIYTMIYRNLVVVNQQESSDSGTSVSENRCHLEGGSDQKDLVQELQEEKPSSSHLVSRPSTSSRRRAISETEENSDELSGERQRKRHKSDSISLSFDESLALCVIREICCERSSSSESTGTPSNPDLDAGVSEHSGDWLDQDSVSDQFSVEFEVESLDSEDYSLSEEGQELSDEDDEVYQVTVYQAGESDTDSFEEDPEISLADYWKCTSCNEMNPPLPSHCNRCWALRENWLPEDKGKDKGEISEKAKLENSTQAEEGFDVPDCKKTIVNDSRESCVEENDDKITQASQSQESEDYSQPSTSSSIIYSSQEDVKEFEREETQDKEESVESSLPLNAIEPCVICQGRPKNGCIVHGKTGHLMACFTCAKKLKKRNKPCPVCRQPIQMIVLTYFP

[2] = tested on: E3 ubiquitin-protein ligase Mdm2 (Homo sapiens), Q00987 [C464A]; test: Inhibition of Mdm2 C464A mutant at 20 ug/mL after 2 hrs by cell-based luciferase assay
Sequence of E3 ubiquitin-protein ligase Mdm2 (Homo sapiens), Q00987 [C464A] (Q00987 whole entry C464A): as the sequence (Q00987 whole entry, looked up) above, with C464A counted along it

HT-1080 [3] = test: Cytotoxicity against human HT1080 cells after 48 hrs by alamar blue assay; type: functional; settings: HT-1080, 48 h, read-out: LC50 (the source's name)
RKO [4] = test: Cytotoxicity against human RKO cells after 48 hrs by alamar blue assay; type: functional; settings: read-out: LC50 (the source's name)
U2OS [5] = test: Cytotoxicity against human U2OS cells after 48 hrs by alamar blue assay; type: functional; settings: read-out: LC50 (the source's name)
[6] = Cytotoxicity against human HT1299 cells after 48 hrs by alamar blue assay; type: functional; settings: HT1299, 48 h, read-out: LC50 (the source's name)
[7] = Cytotoxicity against human BJeH cells expressing wild type RAS after 48 hrs by alamar blue assay; type: functional, cell-based; settings: read-out: LC50 (the source's name)
[8] = Cytotoxicity against human BJeLR cells expressing RAS G12V mutant after 48 hrs by alamar blue assay; type: functional, cell-based; settings: read-out: LC50 (the source's name)
MCF7 [9] = test: Cytotoxicity against human MCF7 cells after 48 hrs by alamar blue assay; type: functional; settings: MCF7, 48 h, read-out: LC50 (the source's name)
BJeH [10] = test: Cytotoxicity against human BJeH cells expressing wild type RAS at 20 ug/mL after 48 hrs by alamar blue assay; type: functional, cell-based
U2OS [11] = test: Cytotoxicity against human U2OS cells at 20 ug/mL after 48 hrs by alamar blue assay; type: functional, cell-based
[12] = Ratio of MEL24 LC50 to compound LC50 for human BJeLR cells expressing RAS G12V mutant; type: functional
BJeLR [13] = test: Cytotoxicity against human BJeLR cells expressing RAS G12V mutant at 20 ug/mL after 48 hrs by alamar blue assay; type: functional, cell-based
RKO [14] = test: Cytotoxicity against human RKO cells at 20 ug/mL after 48 hrs by alamar blue assay; type: functional, cell-based
Outline: (§1)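 Each cell line exposed for 48 h to a 2-fold, 12-point dilution series beginning at 20 µg/mL. Viability by Alamar blue; LC50 derived from the curves.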

MCF7 [15] = test: Cytotoxicity against human MCF7 cells at 20 ug/mL after 48 hrs by alamar blue assay; type: functional, cell-based; outline: as §1
HT1299 = test: Cytotoxicity against human HT1299 cells at 20 ug/mL after 48 hrs by alamar blue assay; type: functional, cell-based; outline: as §1
BJeLR [16] = test: Cytotoxicity against human BJeLR cells expressing RAS G12V mutant at 0.57 uM at 12 hrs by trypan blue staining; type: functional, cell-based
Outline: (§2)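 Time-course in BJ-TERT/LT/ST/RAS^V12 cells exposed for the designated times to erastin (10 µM), test compound (30 µM) or RSL3 (0.57 µM) to follow onset of death. Data representative of duplicate experiments.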

BJeLR [17] = test: Cytotoxicity against human BJeLR cells expressing RAS G12V mutant at 0.57 uM at 24 hrs by trypan blue staining; type: functional, cell-based; outline: as §2
BJeH [18] = test: Cytotoxicity against human BJeH cells expressing wild type RAS at 568 nM after 24 hrs by trypan blue staining; type: functional, cell-based
BJeH [19] = test: Induction of reactive oxygen species production in human BJeH cells expressing wild type RAS after 6 hrs by DCF-based flow cytometric analysis; type: functional, cell-based
BJeLR [20] = test: Induction of reactive oxygen species production in human BJeLR cells expressing RAS G12V mutant after 6 hrs by DCF-based flow cytometric analysis; type: functional, cell-based
HT-1080 [21] = test: Cytotoxicity against human HT1080 cells at 20 ug/mL after 48 hrs by alamar blue assay; type: functional, cell-based; outline: as §1
BJeH [22] = test: Induction of apoptosis in human BJeH cells expressing wild type RAS assessed as caspase 7 activation after 28 hrs by Apo-One assay; type: functional, cell-based
Outline: (§3)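 BJ-TERT and BJ-TERT/LT/ST/RAS(V12) cells given compound as a two-fold, 14-point dilution series for 28 h. Alamar blue then added for viability, and caspase 3/7 activation detected by Apo-ONE in the same wells.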

BJeLR [23] = test: Induction of apoptosis in human BJeLR cells expressing RAS G12V mutant assessed as caspase 7 activation after 28 hrs by Apo-One assay; type: functional, cell-based; outline: as §3
BJeLR [24] = test: Induction of apoptosis in human BJeLR cells expressing RAS G12V mutant assessed as caspase 3 activation after 28 hrs by Apo-One assay; type: functional, cell-based; outline: as §3
BJeH [25] = test: Induction of apoptosis in human BJeH cells expressing wild type RAS assessed as caspase 3 activation after 28 hrs by Apo-One assay; type: functional, cell-based; outline: as §3
BJeH [26] = test: Cytotoxicity against human BJeH cells expressing wild type RAS at 1 uM after 24 hrs by trypan blue staining; type: functional, cell-based
BJeLR [27] = test: Cytotoxicity against human BJeLR cells expressing RAS G12V mutant at 1 uM after 24 hrs by trypan blue staining; type: functional, cell-based
BJeLR [28] = test: Cytotoxicity against human BJeLR cells expressing RAS G12V mutant at 10 uM at 12 hrs by trypan blue staining; type: functional, cell-based
BJeLR [29] = test: Cytotoxicity against human BJeLR cells expressing RAS G12V mutant at 10 uM at 24 hrs by trypan blue staining; type: functional, cell-based
BJeH [30] = test: Cytotoxicity against human BJeH cells expressing wild type RAS at 10 uM after 24 hrs by trypan blue staining; type: functional, cell-based

CC(C)(C)OC(=O)N1CCc2c(n(C(=O)OC(C)(C)C)c3ccccc23)C1CC=O (stereo not drawn)
inhibition [1]: inactive
inhibition [2]: inactive
CC50 (HT-1080 [3]): 15.2 µM
CC50 (RKO [4]): 7 µM
CC50 (U2OS [5]): 10.3 µM
CC50 [6]: 11.8 µM
CC50 [7]: 48.3 µM
CC50 [8]: 23.4 µM

CC(C=O)C1c2c(c3ccccc3n2C(=O)OC(C)(C)C)CCN1C(=O)OC(C)(C)C (stereo not drawn)
inhibition [1]: inactive
inhibition [2]: inactive
CC50 (HT-1080 [3]): 13.7 µM
CC50 (RKO [4]): 7.7 µM
CC50 (MCF7 [9]): 11.4 µM
CC50 (U2OS [5]): 10 µM
CC50 [6]: 46.7 µM
CC50 [8]: 46.7 µM
Activity (BJeH [10]): inactive

CN1C(=O)C(C2NC=Cc3c2[nH]c2ccccc32)C(=O)N(C)C1=O (stereo not drawn)
inhibition [1]: inactive
inhibition [2]: inactive
CC50 (HT-1080 [3]): 16 µM
CC50 (RKO [4]): 25 µM
CC50 (MCF7 [9]): 61.7 µM
CC50 [6]: 61.7 µM
CC50 [8]: 12.9 µM
Activity (U2OS [11]): inactive
Activity (BJeH [10]): inactive
Ratio [12]: 2

CN1C(=O)C(Cc2nccc3c4ccccc4n(C)c23)C(=O)N(C)C1=O
inhibition [1]: inactive
inhibition [2]: inactive
CC50 (HT-1080 [3]): 57.1 µM
CC50 (RKO [4]): 15.4 µM
CC50 (MCF7 [9]): 57.1 µM
CC50 (U2OS [5]): 14.2 µM
CC50 [6]: 57.5 µM
Activity (BJeH [10]): inactive
Activity (BJeLR [13]): inactive

CCOC(=O)C1c2[nH]c3ccccc3c2CCN1C(=O)OCc1ccccc1 (stereo not drawn)
inhibition [1]: inactive
inhibition [2]: inactive
CC50 (RKO [4]): 14.8 µM
CC50 (U2OS [5]): 12.9 µM
CC50 [6]: 52.9 µM
CC50 [7]: 52.9 µM
CC50 [8]: 12.9 µM

CCOC(=O)C1NCCc2c1[nH]c1ccccc21 (stereo not drawn)
inhibition [1]: inactive
inhibition [2]: inactive
CC50 (HT-1080 [3]): 81.9 µM
CC50 (U2OS [5]): 81.9 µM
CC50 [7]: 71.7 µM
CC50 [8]: 71.7 µM
Activity (RKO [14]): inactive
Activity (MCF7 [15]): inactive
Activity (HT1299): inactive

COC(OC)C1c2[nH]c3ccccc3c2CCN1C(=O)OCc1ccccc1 (stereo not drawn)
inhibition [1]: inactive
inhibition [2]: inactive
CC50 (RKO [4]): 22.3 µM
CC50 (MCF7 [9]): 6.5 µM
CC50 (U2OS [5]): 10.2 µM
CC50 [6]: 52.6 µM
CC50 [7]: 52.6 µM
CC50 [8]: 10.2 µM

COC(=O)c1ccc(C2c3[nH]c4ccccc4c3CC(C(=O)OC)N2C(=O)CCl)cc1 (stereo not drawn)
Activity (BJeLR [16]): Active
Activity (BJeLR [17]): Active
Activity (BJeH [18]): inactive
Activity (BJeH [19]): Active
Activity (BJeLR [20]): Active

CC(CC1C(=O)N(C)C(=O)N(C)C1=O)C1NCCc2c1[nH]c1ccccc21 (stereo not drawn)
inhibition [1]: inactive
inhibition [2]: inactive
CC50 (RKO [4]): 54.3 µM
CC50 [7]: 54.3 µM
CC50 [8]: 54.3 µM
Activity (HT-1080 [21]): inactive
Activity (MCF7 [15]): inactive
Activity (HT1299): inactive

CC(CO)C1c2[nH]c3ccccc3c2CCN1C(=O)OC(C)(C)C (stereo not drawn)
inhibition [1]: inactive
inhibition [2]: inactive
CC50 (HT-1080 [3]): 46 µM
CC50 (RKO [4]): 16 µM
CC50 (MCF7 [9]): 22.1 µM
CC50 (U2OS [5]): 17.8 µM
CC50 [6]: 24.8 µM
CC50 [7]: 60.7 µM
Activity (BJeLR [13]): inactive

CN1C(=O)C(C2NCCc3c2[nH]c2ccccc32)C(=O)N(C)C1=O (stereo not drawn)
Activity (BJeH [22]): Active
Activity (BJeLR [23]): Active
inhibition [1]: inactive
inhibition [2]: inactive
CC50 (HT-1080 [3]): 16.5 µM
CC50 (RKO [4]): 30.9 µM
CC50 (MCF7 [9]): 31.2 µM
CC50 (U2OS [5]): 29.4 µM
CC50 [6]: 32.8 µM
CC50 [7]: 32.2 µM
CC50 [8]: 23.3 µM
Activity (BJeLR [24]): Active
Activity (BJeH [25]): Active

COC(OC)C1c2[nH]c3ccccc3c2CCN1Cc1ccccc1 (stereo not drawn)
inhibition [1]: inactive
inhibition [2]: inactive
CC50 (HT-1080 [3]): 59.5 µM
CC50 (RKO [4]): 59.5 µM
CC50 (MCF7 [9]): 59.5 µM
CC50 (U2OS [5]): 59.5 µM
Activity (HT1299): inactive
Activity (BJeH [10]): inactive
Activity (BJeLR [13]): inactive

CCOC(=O)C(C)C1c2[nH]c3ccccc3c2CCN1C(=O)OC(C)(C)C (stereo not drawn)
inhibition [1]: inactive
inhibition [2]: inactive
CC50 (HT-1080 [3]): 53.7 µM
CC50 (RKO [4]): 27.9 µM
CC50 (MCF7 [9]): 23.6 µM
CC50 (U2OS [5]): 53.7 µM
CC50 [6]: 53.7 µM
Activity (BJeH [10]): inactive
Activity (BJeLR [13]): inactive

CN[C@@H]1C[C@H]2O[C@@](C)([C@@H]1OC)n1c3ccccc3c3c4c(c5c6ccccc6n2c5c31)C(=O)NC4
Activity (BJeH [26]): Active
Activity (BJeLR [27]): Active

CC(CC1C(=O)N(C)C(=O)N(C)C1=O)C1c2c(c3ccccc3n2C(=O)OC(C)(C)C)CCN1C(=O)OC(C)(C)C (stereo not drawn)
inhibition [1]: inactive
inhibition [2]: inactive
CC50 (HT-1080 [3]): 14.6 µM
CC50 (RKO [4]): 11.4 µM
CC50 (MCF7 [9]): 9.8 µM
CC50 (U2OS [5]): 12.1 µM
CC50 [6]: 16.9 µM
CC50 [8]: 35.2 µM
Activity (BJeH [10]): inactive

CCOc1ccccc1-n1c(C(C)N2CCN(C(=O)COc3ccc(Cl)cc3)CC2)nc2ccccc2c1=O (stereo not drawn)
Activity (BJeLR [28]): Active
Activity (BJeLR [29]): Active
Activity (BJeH [30]): inactive
Activity (BJeH [19]): Active
Activity (BJeLR [20]): Active

CCOC(=O)C(C)C1c2c(c3ccccc3n2C(=O)OC(C)(C)C)CCN1C(=O)OC(C)(C)C (stereo not drawn)
inhibition [1]: inactive
inhibition [2]: inactive
CC50 (HT-1080 [3]): 25.2 µM
CC50 (RKO [4]): 9.9 µM
CC50 (MCF7 [9]): 9.5 µM
CC50 (U2OS [5]): 14.1 µM
CC50 [6]: 42.3 µM
Activity (BJeH [10]): inactive
Activity (BJeLR [13]): inactive
